Active and inactive are the calls of the source. No cut-off for these calls is given here.

In data set [1] the target is T1, Aurora kinase A/Targeting protein for Xklp2 (Homo sapiens, UniProt O14965).
T1 sequence (O14965 whole entry): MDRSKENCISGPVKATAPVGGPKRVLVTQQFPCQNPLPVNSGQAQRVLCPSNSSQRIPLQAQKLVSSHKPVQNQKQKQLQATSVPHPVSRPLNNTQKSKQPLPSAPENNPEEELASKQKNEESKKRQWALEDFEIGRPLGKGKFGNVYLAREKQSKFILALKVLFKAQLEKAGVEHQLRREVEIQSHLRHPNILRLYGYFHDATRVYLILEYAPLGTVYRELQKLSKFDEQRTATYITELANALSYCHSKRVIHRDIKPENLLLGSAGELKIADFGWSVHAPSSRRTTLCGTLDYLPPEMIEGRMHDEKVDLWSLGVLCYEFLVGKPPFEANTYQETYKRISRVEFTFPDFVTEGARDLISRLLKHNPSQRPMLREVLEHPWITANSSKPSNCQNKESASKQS
T1 sequence (Q9ULW0 whole entry): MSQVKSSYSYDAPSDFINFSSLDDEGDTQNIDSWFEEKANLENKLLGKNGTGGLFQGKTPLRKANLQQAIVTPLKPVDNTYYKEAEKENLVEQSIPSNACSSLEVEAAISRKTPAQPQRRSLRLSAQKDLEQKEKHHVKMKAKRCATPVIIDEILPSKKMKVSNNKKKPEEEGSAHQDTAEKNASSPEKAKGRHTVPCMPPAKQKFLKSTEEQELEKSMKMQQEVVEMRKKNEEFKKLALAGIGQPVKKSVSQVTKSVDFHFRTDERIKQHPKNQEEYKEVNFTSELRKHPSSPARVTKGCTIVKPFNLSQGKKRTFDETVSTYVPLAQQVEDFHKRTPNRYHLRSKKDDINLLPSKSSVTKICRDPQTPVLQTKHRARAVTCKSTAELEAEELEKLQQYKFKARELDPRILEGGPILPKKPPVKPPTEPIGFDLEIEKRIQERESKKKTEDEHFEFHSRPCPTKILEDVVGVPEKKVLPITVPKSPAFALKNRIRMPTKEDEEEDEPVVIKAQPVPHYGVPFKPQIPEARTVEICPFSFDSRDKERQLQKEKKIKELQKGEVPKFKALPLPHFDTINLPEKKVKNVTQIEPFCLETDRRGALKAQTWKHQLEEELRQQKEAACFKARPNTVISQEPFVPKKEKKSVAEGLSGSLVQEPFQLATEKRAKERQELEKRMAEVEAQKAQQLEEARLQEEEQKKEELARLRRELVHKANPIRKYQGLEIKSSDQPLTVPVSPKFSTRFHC
The experiment in a line: Inhibition of human recombinant aurora A/TPX2 complex after 120 mins by IMAP fluorescence polarization assay. The data set is classed as protein-complex assay.

In data set [2] the target is Aurora kinase B/Inner centromere protein (Homo sapiens, UniProt Q96GD4). The experiment in a line: Inhibition of human recombinant aurora B/INCENP complex after 120 mins by IMAP fluorescence polarization assay. The data set is classed as protein-complex assay.
Sequence of Aurora kinase B/Inner centromere protein (Q96GD4 whole entry): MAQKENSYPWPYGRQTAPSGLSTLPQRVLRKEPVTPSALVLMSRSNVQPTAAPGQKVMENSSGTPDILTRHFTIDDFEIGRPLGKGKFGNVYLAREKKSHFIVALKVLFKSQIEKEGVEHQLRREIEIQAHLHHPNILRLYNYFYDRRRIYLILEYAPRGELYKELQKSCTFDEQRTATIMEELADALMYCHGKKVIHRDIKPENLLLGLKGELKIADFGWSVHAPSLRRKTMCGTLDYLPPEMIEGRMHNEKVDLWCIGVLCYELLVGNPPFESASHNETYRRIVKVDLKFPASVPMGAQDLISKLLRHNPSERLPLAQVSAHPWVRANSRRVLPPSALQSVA
Sequence of Aurora kinase B/Inner centromere protein (Q9NQS7 whole entry, further chain): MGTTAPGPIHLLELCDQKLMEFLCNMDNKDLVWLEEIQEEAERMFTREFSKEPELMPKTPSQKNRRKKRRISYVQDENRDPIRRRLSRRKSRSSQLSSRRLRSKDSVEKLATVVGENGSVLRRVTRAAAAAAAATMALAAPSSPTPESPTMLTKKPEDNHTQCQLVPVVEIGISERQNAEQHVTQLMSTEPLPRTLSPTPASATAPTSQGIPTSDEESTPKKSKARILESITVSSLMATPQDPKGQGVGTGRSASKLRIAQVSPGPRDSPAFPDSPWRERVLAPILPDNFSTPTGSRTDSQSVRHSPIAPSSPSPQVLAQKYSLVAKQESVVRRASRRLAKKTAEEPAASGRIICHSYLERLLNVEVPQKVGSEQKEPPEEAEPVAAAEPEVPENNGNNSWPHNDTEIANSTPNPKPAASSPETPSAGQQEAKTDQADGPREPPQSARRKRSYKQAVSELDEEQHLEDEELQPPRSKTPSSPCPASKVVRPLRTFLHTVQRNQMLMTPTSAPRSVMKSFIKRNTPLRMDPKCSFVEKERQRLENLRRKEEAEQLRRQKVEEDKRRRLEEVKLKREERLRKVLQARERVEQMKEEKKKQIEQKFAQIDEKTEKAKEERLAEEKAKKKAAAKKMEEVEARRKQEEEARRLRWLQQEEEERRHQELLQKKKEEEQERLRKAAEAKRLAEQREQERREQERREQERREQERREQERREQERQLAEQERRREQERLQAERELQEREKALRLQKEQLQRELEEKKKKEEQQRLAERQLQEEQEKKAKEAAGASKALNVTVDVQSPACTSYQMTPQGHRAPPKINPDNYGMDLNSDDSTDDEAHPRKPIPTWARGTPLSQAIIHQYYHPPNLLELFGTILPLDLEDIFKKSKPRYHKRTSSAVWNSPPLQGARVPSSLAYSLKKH
For a further data set, the target named is Aurora kinase B (Homo sapiens, UniProt Q96GD4). The experiment in a line: Inhibition of aurora B assessed as inhibition of histone H3 phosphorylation by ELISA based cellular mechanistic assay. The gist of the method:
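Cellular mechanistic assay: ELISA measuring intracellular Aurora B activity through phosphorylation of histone H3, an Aurora B-specific substrate. IC50 values are averages of at least two experiments.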

The subject of data set [3] is A549. The experiment in a line: Cytotoxicity against human A549 cells in presence of 10% human serum. The data set is classed as functional, cell-based. The gist of the method: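 A549 cell proliferation assay run in 10% human serum. EC50 values are averages of at least two experiments, in nM.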
The subject of data set [4] is A549. Nature of the data set: Cell cycle arrest in human A549 cells assessed as multipolar spindle accumulation at 37 nM after 24 hrs by immunofluorescent staining microscopy. The format is functional, cell-based. The method in brief:
(§1)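 A549 tumour cells treated at 12, 37 or 110 nM for 24 h. Cells stained with α-tubulin antibody for mitotic spindles, pericentrin antibodies for centrosomes, and […] for DNA. Mitotic phenotype scored by immunofluorescence.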

Data set [5] concerns A549. Nature of the data set: Cell cycle arrest in human A549 cells assessed as malformed bipolar and monopolar spindle mixture accumulation at 110 nM after 24 hrs by immunofluorescent staining microscopy. The format is functional, cell-based. The gist of the method: as §1
Data set [6] relates to A549. Nature of the data set: Cell cycle arrest in human A549 cells assessed as sub-2N DNA accumulation at 5 times EC50 after 48 hrs by FACS analysis relative to control. The format is functional. The gist of the method:
(§2)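 A549 lung tumour cells treated at 5× the compound's EC50 from the cell proliferation assay, alongside a DMSO control. Cell cycle profile read after 48 h by FACS. Values are the percentage of cells with sub-2N, 2N, 2N to 4N, 4N and >4N DNA content.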

For data set [7], the system named is A549. The experiment in a line: Cell cycle arrest in human A549 cells assessed as 2N DNA accumulation at 5 times EC50 after 48 hrs by FACS analysis relative to control. The format is functional. The method in brief:
as §2

Data set [8] deals with A549. Nature of the data set: Cell cycle arrest in human A549 cells assessed as 2N to 4N DNA accumulation at 5 times EC50 after 48 hrs by FACS analysis relative to control relative to control. The format is functional. The gist of the method: as §2
The subject of data set [9] is A549. Nature of the data set: Cell cycle arrest in human A549 cells assessed as 4N DNA accumulation at 5 times EC50 after 48 hrs by FACS analysis relative to control. The data set is classed as functional. The method in brief:
as §2

In data set [10] the test system is A549. The experiment in a line: Cell cycle arrest in human A549 cells assessed as greater than 4N DNA accumulation at 5 times EC50 after 48 hrs by FACS analysis relative to control. The data set is classed as functional. The method in brief: as §2
Data set [11] has as its system A549. The experiment in a line: Cell cycle arrest in human A549 cells assessed as multipolar spindle accumulation at 12 nM after 24 hrs by immunofluorescent staining microscopy. The data set is classed as functional, cell-based. The method in brief:
as §1

For a further data set, the system named is Rattus norvegicus. The experiment in a line: Dose normalized AUC in po dosed rat. The note with it: in vivo. The data set is classed as ADME, organism-based.
The nature of data set [12]: Oral bioavailability in rat. The data set is classed as ADME, organism-based. The settings on record: in vivo.
Data set [13] can be described thus: Blood clearance in po dosed rat. The data set is classed as ADME, organism-based. The note with it: whole blood.

Sequence of Aurora kinase B (Q96GD4 whole entry): as the sequence (Q96GD4 whole entry) above

For `c1cc(-c2cn[nH]c2)c2cc[nH]c2n1`, the figures for the IC50 (in [1]; in data set [2] (read-out: IC50); on Aurora kinase B) were 584 nM, 782 nM and 13400 nM, respectively. In the data set with A549 [3], the concentration for a half-maximal effect (EC50) is 2570 nM.

Turning to `CN(C)Cc1cccc(-c2cc3c(-c4cnn(C)c4)c(Cl)cnc3[nH]2)c1`, the result in the data set with A549 [4] and with A549 [5] was Active. Besides, the IC50 in data set [1] was determined as 6.2 nM; in [2] (read-out: IC50), 0.51 nM; at Aurora kinase B, 67 nM. The EC50 in the data set on A549 [3] amounted to 21 nM. The Activity in the data set on A549 [6] came to 34%; in the data set with A549 [7], 6%; with A549 [8], 4%; in the data set on A549 [9], 26%; in the data set on A549 [10] it was 30%.

As to `CN(C)Cc1cccc(-c2cc3c(-c4cnn(C)c4)ccnc3[nH]2)c1`, the values for the IC50 (in data set [1]; in data set [2] (read-out: IC50); on Aurora kinase B) were 128 nM, 5.7 nM and 104 nM, respectively. The EC50 in the data set with A549 [3] came out at 134 nM. Besides, the Activity is on record as 36% in the data set with A549 [6]; 13% in the data set with A549 [7]; 4% in the data set with A549 [8]; 43% in the data set with A549 [9]; 3% in the data set with A549 [10].

`CCn1cc(-c2ccnc3[nH]c(-c4cccc(CN(C)C)c4)cc23)c(-c2ccc(NC(=O)N(C)C)cc2)n1` [GSK-1070916]: the IC50 came to 3.2 nM in [2] (read-out: IC50) and 32 nM at Aurora kinase B. In addition, the concentration for a half-maximal effect (EC50) in the data set with A549 [3] was determined as 7 nM. Also, the Activity in the data set with A549 [6] is reported as 21%; with A549 [7], 6%; with A549 [8], 3%; with A549 [9] it was 23%; with A549 [10], 47%.

For `CN(C)Cc1ccc(-c2cc3c(-c4cnn(C)c4)c(Cl)cnc3[nH]2)cc1`, the result with A549 [4] and in the data set with A549 [11] was Active. For the same molecule, the figures for the IC50 (in data set [1]; in data set [2] (read-out: IC50); on Aurora kinase B) were 7.9 nM, 0.61 nM and 9 nM, respectively. Besides, in the data set with A549 [3], the 50% effective concentration (EC50) worked out at 13 nM. Further, the Activity with A549 [6] is recorded as 27%; in the data set with A549 [7] it was 14%; with A549 [8] it was 5%; in the data set with A549 [9], 40%; in the data set on A549 [10], 15%.

Take `CN(C)Cc1ccc(-c2cc3c(-c4cnn(C)c4)ccnc3[nH]2)cc1`: in the data set on Rattus norvegicus, the AUC was determined as 139 ng·h/mL/mg/kg. The molecule also gave a bioavailability in data set [12] of 72%. Moreover, the CL/F in data set [13] came to 86 mL/min/kg. For the same molecule, the IC50 came to 76 nM in data set [1], 5.9 nM in [2] (read-out: IC50) and 169 nM on Aurora kinase B. Besides, the EC50 in the data set on A549 [3] is 24 nM. For the same molecule, the Activity in the data set with A549 [6] is 30%; in the data set on A549 [7] it was 32%; in the data set on A549 [8] it was 7%; in the data set with A549 [9], 29%; in the data set on A549 [10], 2%.

`Cn1cc(-c2ccnc3[nH]ccc23)cn1`: the figures for the IC50 (in data set [1]; in data set [2] (read-out: IC50); on Aurora kinase B) were 982 nM, 802 nM and 6160 nM, respectively. For the same molecule, the concentration giving a half-maximal response (EC50) in the data set on A549 [3] was 11700 nM.

In the case of `CCn1cc(-c2ccnc3[nH]ccc23)c(-c2ccc(NC(=O)N(C)C)cc2)n1`, the IC50 is more than 10000 nM in [1] and 26 nM in data set [2] (read-out: IC50). Also, the EC50 in the data set with A549 [3] came out at 1530 nM.

Take `CCn1cc(-c2ccnc3[nH]ccc23)c(-c2ccc(NC(=O)Nc3ccccc3)cc2)n1`: the IC50 in data set [2] (read-out: pIC50 (converted)) was 2 nM.
